HTRA1 inhibitor: blocks human HTRA1 serine peptidase; Q92743; recombinant HTRA1, FP-rhodamine activity-based probe, fluorescence polarization; inhibition, % at 5.96 µM; 340,000 tested, 0.5% active; in the data active means inhibition above about 36%
rCAG binder: r(CAG) repeat RNA binding. 370,000 tested, 1.3% active. TO-PRO-1 dye displacement fluorescence. inhibition, % at 3 µM. AID 651821;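 active means inhibition above the plate cutoff, the mean of all test compounds on that plate plus 3 SD, cut at about 35% in these data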;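 further: higher means more dye released from RNA so lower well fluorescence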
DAGLB inhibitor: blocks human DAGLB lipase activity | 340,000 tested, 0.059% active | AID 504411 | inhibition, % at 5.17 µM | HEK293T DAGLB membrane lysate, EnzChek fluorogenic substrate; in the data active means inhibition above about 34%
Target sequence (Q8NCG7 whole entry, looked up): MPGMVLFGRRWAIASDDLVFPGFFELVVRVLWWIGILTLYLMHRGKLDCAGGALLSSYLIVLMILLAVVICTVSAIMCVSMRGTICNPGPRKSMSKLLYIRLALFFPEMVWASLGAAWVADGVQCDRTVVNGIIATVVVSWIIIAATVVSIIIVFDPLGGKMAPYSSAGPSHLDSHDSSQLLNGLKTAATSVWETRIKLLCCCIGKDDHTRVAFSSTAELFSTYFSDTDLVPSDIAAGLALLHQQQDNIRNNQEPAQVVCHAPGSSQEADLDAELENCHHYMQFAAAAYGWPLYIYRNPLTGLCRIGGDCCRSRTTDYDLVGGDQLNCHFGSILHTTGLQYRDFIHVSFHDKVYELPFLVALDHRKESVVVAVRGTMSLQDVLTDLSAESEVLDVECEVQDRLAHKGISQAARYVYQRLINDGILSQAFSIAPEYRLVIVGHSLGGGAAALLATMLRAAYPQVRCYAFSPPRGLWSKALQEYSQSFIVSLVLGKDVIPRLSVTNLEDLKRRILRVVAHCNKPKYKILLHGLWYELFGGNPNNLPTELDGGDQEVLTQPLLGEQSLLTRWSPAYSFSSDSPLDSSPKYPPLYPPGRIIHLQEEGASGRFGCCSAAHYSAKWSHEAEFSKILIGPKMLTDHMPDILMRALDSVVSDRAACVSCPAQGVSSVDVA
LEDGF integ inh: blocks HIV-1 LEDGF/p75-dependent DNA integration | 370,000 tested, 0.64% active | TR-FRET IN-LEDGF/p75 DNA integration, Eu/Cy5 | inhibition, % at 3.7 µM;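 active means inhibition above the screen-wide mean plus 3 SD, cut at about 13% in these data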;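 further: signal is the Cy5 over europium emission ratio at 671 and 618 nm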
PRMT1 inh: blocks human protein arginine methyltransferase 1; recombinant PRMT1, activity-based probe fluorescence polarization; inhibition, % at 2.79 µM; 370,000 tested, 1.3% active; AID 652257;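 active means inhibition above about 21% made by adding two undisclosed values, limit read from the data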
mABHD4 FP: inhibitors of mouse ABHD4. Q8VD66. purified mABHD4, FP-Rh probe fluorescence polarization. inhibition, % at 8.92 µM. 370,000 tested, 0.54% active. AID 720543;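 active means inhibition exceeding the mean over every tested compound plus 3 SD, cut at about 30% in these data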
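assay system = mABHD4 protein | compound dosing = single nominal dose of 8.92 µM, 0.89% DMSO final | read-out basis = percent inhibition of probe binding, normalized to plate controls | schedule = Enzyme–compound pre-incubation 45 min, then probe 60 min, both 25 °C | detection = fluorescence polarization, excitation 525 nm, emission 598 nm, BODIPY TMR filters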
PRMT1 inh conf: confirmation of human PRMT1 inhibitors | inhibition, % at 2.79 µM | 3,300 tested, 42% active | shares compounds with PRMT1 inh | recombinant His-PRMT1, activity-based probe fluorescence polarization;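 active means mean inhibition across replicates above the hit cutoff derived for the earlier primary screen, cut at about 22% in these data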
Each line names hits and unclear results; the compound was inactive in the other large screens (follow-up assays come after a bar, where shown). Compounds with a hit are over-represented: about 3.2% of the library has one in this group of screens.

Cc1c(N2C(=O)/C(=C\C3CC=CCC3)SC2=S)c(=O)n(-c2ccccc2)n1C (configuration not stated)	PRMT1 inh 43 | PRMT1 inh conf 25
O=C(C1=C(O)C(=O)N(c2nccs2)C1c1ccccc1)c1cc2ccccc2o1 (configuration not stated)	PRMT1 inh 92 | PRMT1 inh conf 132
CC(C)(NC(=O)c1ccccc1)c1nc2ccccc2s1	PRMT1 inh 58.9 | PRMT1 inh conf 81.5
O=C(NCc1ccccn1)c1cccc(S(=O)(=O)Nc2ccc(SC(F)F)cc2)c1	PRMT1 inh 78.0 | PRMT1 inh conf 40.4
CC1CCN(C(=O)Nc2ccc3nsnc3c2)CC1	none
CS(=O)(=O)N1CCCCC1CCN1CCCCC1 (configuration not stated)	none
O=C(NCC1CCCO1)c1cc(-c2ccco2)nc2ccccc12 (configuration not stated)	PRMT1 inh 73 | PRMT1 inh conf inactive
COc1ccccc1CC(=O)NCCN1C(=O)C2C3C=CC(C3)C2C1=O (configuration not stated)	none (no result: HTRA1 inhibitor, DAGLB inhibitor)
CC(C)c1nc2cc(C(=O)N(C)C3CCOCC3)ccc2o1	none
COc1ccc(CNC(=O)CSc2nccn(-c3ccc(F)c(F)c3)c2=O)cc1	PRMT1 inh 33 | PRMT1 inh conf 27
O=C(C1CCCN(S(=O)(=O)c2ccccc2[N+](=O)[O-])C1)N1CCN(c2ccccc2)CC1 (configuration not stated)	none
O=C(SCC(O)C(O)CS)c1cccs1 (configuration not stated)	PRMT1 inh 65 | PRMT1 inh conf 54
CN(C)CCCN=Cc1c(O)n(Cc2ccccc2)c(=O)c2ccccc12	none
Cc1ccc(C(=O)COC(=O)c2cnccn2)cc1	none
COC(=O)c1ccc(C(=O)OC)c(NC(=O)CSc2ccccn2)c1	none
CCOc1cccc(C2C(C(=O)c3ccc(C)o3)=C(O)C(=O)N2c2nccs2)c1 (configuration not stated)	PRMT1 inh 65 | PRMT1 inh conf 38
CC(C)C1=CC(=NS(=O)(=O)c2cccc([N+](=O)[O-])c2)C=C(C(C)C)C1=O	none
O=C1CC(Sc2ccc(Cl)cc2)C(=O)N1c1ccc2c(c1)OCCO2 (configuration not stated)	PRMT1 inh 55.2 | PRMT1 inh conf 44.9
COCCCNC(=O)CCCCCNS(=O)(=O)c1ccc(Br)cc1	none
O=C(CSc1nccn(-c2ccc(Br)cc2)c1=O)Nc1ccccc1F	PRMT1 inh 46 | PRMT1 inh conf inactive
COC(=O)c1c(N2C(=O)CC(Sc3ccccc3C(=O)O)C2=O)sc2c1CCCC2 (configuration not stated)	PRMT1 inh 54.7 | PRMT1 inh conf 48.3
CSCC(C)N1CCC(n2nccc2NC(=O)CCCc2ccccc2)CC1 (configuration not stated)	PRMT1 inh 30 | PRMT1 inh conf 24
CN1CCN(c2ccccc2NC(=O)c2cccs2)CC1	none
CC1CCCN(CCCNS(=O)(=O)c2cc3c(cc2Br)CCN3C(=O)C2CC2)C1 (configuration not stated)	none (no result: HTRA1 inhibitor, DAGLB inhibitor)
CCNC(=O)Nc1nc2ccccc2s1	none
COCCN1C(=O)/C(=C2/C(=O)N(CC(=O)Nc3ccccc3Cl)c3ccccc32)SC1=S	none
COc1ccc(CCN2C(=O)C=CC2=O)cc1OC	PRMT1 inh 88.6 | PRMT1 inh conf 84.5
COc1ccc(-c2csc(NNC3=NCCCCC3)n2)cc1	PRMT1 inh 38 (no result: HTRA1 inhibitor, DAGLB inhibitor) | PRMT1 inh conf 32
COC(=O)c1c(NC(=O)CSc2nc(-c3ccco3)cc(C(F)(F)F)n2)sc2c1CCCC2	none
O=C(NCCF)C1Nc2ccc(OC(F)(F)F)cc2C2C=CCC12 (configuration not stated)	PRMT1 inh 28.9 | PRMT1 inh conf inactive
CCOc1ccccc1C(=O)N[C@H](C(=O)OCc1csc(CC(=O)Nc2ccc(C)cc2)n1)C(C)C	none
CC(C)C1CC(N(C)C)=CC(=S)N1 (configuration not stated)	PRMT1 inh 35 (no result: HTRA1 inhibitor, DAGLB inhibitor) | PRMT1 inh conf inactive
CCOC(=O)C1=C(C)NC(=O)NC1c1cc2c(cc1Br)OCO2 (configuration not stated)	none
O=C(Nc1ccc(C(=O)O)cc1)/C(=C\c1ccco1)NC(=O)c1ccco1	PRMT1 inh 47 | PRMT1 inh conf inactive
Cc1ccc(S(=O)(=O)C/N=C(/NC(=S)N(c2ccccc2)c2ccccc2)c2ccccc2)cc1	PRMT1 inh 28 | PRMT1 inh conf 27
Cc1ccc2oc(C(=O)N(C)Cc3ccc(C)o3)c(C)c2c1	PRMT1 inh 50.8 | PRMT1 inh conf 64.4
O=C1OC(NC(=O)c2ccccc2)C(n2cc(CO)nn2)=C1Cl (configuration not stated)	PRMT1 inh 65 | PRMT1 inh conf 67
O=C1NC(=S)CN1c1ccccc1	PRMT1 inh 65.3 | PRMT1 inh conf 59.6
O=C(CC1SC2=NCCN2C1=O)Nc1ccc(Br)cc1 (configuration not stated)	none
COc1cc(OC)c(C(=O)OCC(=O)Nc2ccc(N3CCOCC3)cc2)cc1OC	none
O=C(OCC(F)(F)F)c1cccc(COc2ccc3ccccc3c2)c1	none
CC1(C(=O)Nc2cnc3ccccc3c2)CCN1Cc1ccc(-c2ccccc2)o1 (configuration not stated)	PRMT1 inh 33.6 (no result: HTRA1 inhibitor, DAGLB inhibitor) | PRMT1 inh conf inactive
CO[C@H]1CN(C)C(=O)c2ccc(NC(=O)C3CCC3)cc2OC[C@H](C)N(CC2CCCCC2)C[C@@H]1C	none (no result: HTRA1 inhibitor, DAGLB inhibitor)
CC(C)c1ccc(N2C(=O)CC(Sc3ncn[nH]3)C2=O)cc1 (configuration not stated)	PRMT1 inh 61 | PRMT1 inh conf 64
O=C1CC(NCCc2ccccc2)C(=O)N1CCc1ccccc1 (configuration not stated)	PRMT1 inh 37.7 | PRMT1 inh conf inactive
O=C1CS/C(=C\S(=O)(=O)c2ccc(Cl)cc2)N1	PRMT1 inh 32 | PRMT1 inh conf 22
O=C(O)C1=C(C2CCCCC2)C(=O)c2ccccc21	none
Cc1[nH]c(=S)c(C#N)c2c1CCCC2	PRMT1 inh 39.8 | PRMT1 inh conf inactive
O=C(CSc1n[nH]c(-c2cccnc2)n1)Nc1cccc(Cl)c1	none
Cc1ccc(N2C(=O)CC(SCC(=O)Nc3ccc(S(N)(=O)=O)cc3)C2=O)cc1 (configuration not stated)	PRMT1 inh 53 | PRMT1 inh conf 66
COc1cccc(NC(=O)CSc2nc3c(sc4ccccc43)c(=O)n2CCN(C)C)c1	PRMT1 inh 67.9 | PRMT1 inh conf 67.9
CC(=O)Nc1ccc(Sc2ncnc3scc(-c4ccccc4)c23)cc1	PRMT1 inh 35.1 | PRMT1 inh conf 37.0
O=C(Nc1nnc(-c2ccc3c(c2)CCCC3)o1)c1c(F)cccc1F	none
